Measured values: ChEMBL document CHEMBL1148905, “Cytotoxic constituents of roots of Chaerophyllum hirsutum” (J Nat Prod, 2004)
Structures can show the parent of a compound that is named as a salt.

Tests used:
Type in all cases: functional, cell-based
HL-60 = test: Cytotoxicity against human HL60 cells after 72 hrs by MTT assay; details: HL-60, 72 h
How it was run: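 HL-60 leukaemia cells in exponential growth, resuspended at 1 × 10^5 cells/mL in RPMI 1640 with 10% FBS, penicillin G and streptomycin. Drug exposure for 72 h, then viability by MTT. Growth at each concentration expressed as % of untreated controls. IC50 (50% growth inhibition) by linear regression. Mean ± SEM of three independent experiments. Doxorubicin hydrochloride as reference.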

HT-1080 = test: Cytotoxicity against human HT1080 cells after 72 hrs by MTT assay; details: HT-1080, 72 h
How it was run: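 HT1080 cells grown in DMEM with 10% FBS, penicillin G and streptomycin. Exponentially growing cultures seeded at 5 × 10^4 cells/mL and left to adhere 18 h before drug addition. MTT viability read after 72 h. Growth as % of untreated controls, IC50 by linear regression. Mean ± SEM of three independent experiments. Doxorubicin hydrochloride as reference.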

LoVo [1] = test: Cytotoxicity against human LoVo cells after 72 hrs by MTT assay
How it was run: (§1)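 Parental LoVo and the mdr-expressing (P-glycoprotein) LoVo/Doxo intestinal adenocarcinoma lines cultured in Ham's F12. Exponentially growing cells seeded at 5 × 10^4 cells/mL and allowed 18 h adherence before drug. MTT viability at 72 h. Growth as % of untreated controls, IC50 by linear regression. Mean ± SEM, three independent experiments. Doxorubicin hydrochloride as reference.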

LoVo [2] = test: Cytotoxicity against human doxorubicin-resistant LoVo cells after 72 hrs by MTT assay; how it was run: as §1

Row | SMILES | IC50 (HL-60) | IC50 (HT-1080) | IC50 (LoVo [1]) | IC50 (LoVo [2])
1 | O=C1O[C@@H](c2ccc(O)cc2)[C@H](C(=O)O)/C1=C\c1ccc(O)cc1 (relative stereo) | 11.3 µM | 36 µM | 13.9 µM | > 40 µM
2 | O=C(O)/C(=C/c1ccc(O)cc1)[C@@H](C(=O)O)C(=O)c1ccc(O)cc1 | 11.5 µM | 30.6 µM | 16.4 µM | 19.6 µM
3 | COc1cccc2c1C(=O)c1c(O)c3c(c(O)c1C2=O)C[C@@](O)(C(=O)CO)C[C@@H]3O[C@H]1C[C@H](N)[C@H](O)[C@H](C)O1 [DOXORUBICIN HYDROCHLORIDE] | 0.01 µM | 0.012 µM | 0.2 µM | 13.2 µM
4 | C=C[C@@H](O)C#CC#C[C@@H](O)/C=C\CCCCCCC [FALCARINDIOL] | 8.9 µM | 13 µM | 4.3 µM | > 40 µM
5 | COC(=O)/C=C/c1ccc(O)c(O)c1 [METHYLCAFFEATE] | 7.5 µM | 11.1 µM | 5.8 µM | > 40 µM
6 | COc1cc2ccc(=O)oc2cc1O [SCOPOLETIN] | 9.5 µM | 12.5 µM | 7.3 µM | 18.5 µM
